In test [1] the target is T1, Alcohol dehydrogenase (Equus caballus) (UniProt P00327+P00328). Description: Reversible inhibition of horse liver alcohol dehydrogenase using ethanol as substrate assessed as remaining enzyme activity at 1 mM by stopped-flow method in presence of 1 mM NAD+.
A further test has as its target Alcohol dehydrogenase (Equus caballus, UniProt P00327+P00328). Description: Inhibition of horse liver alcohol dehydrogenase using ethanol as substrate assessed as dissociation constant by spectrophotometric titration in presence of 1 mM NAD+. In outline: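 Difference titration at 300 nm, 0.1 M sodium phosphate pH 7.0, 25 °C, 1 mM NAD⁺, in a double-sector cuvette (0.438-mm path) against a separated-sector reference. Either 19–27 μM enzyme was titrated with pyrazole, or 100 μM pyrazole was titrated with enzyme. Kd from a Scatchard least-squares fit; SD of three determinations.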

The target in test [2] is T1, Alcohol dehydrogenase (Equus caballus). Description: Competitive inhibition of horse liver alcohol dehydrogenase using ethanol as substrate by spectrophotometric titration in presence of 1 mM NAD+. The gist of the method: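 Purified horse liver EE isoenzyme, dialysed and gel-filtered free of ethanol; 10 nM enzyme. Ethanol varied at 0.4–2 mM with NAD⁺ fixed at 1 mM, in 33 mM sodium phosphate pH 7, 25 °C. Rates recorded spectrophotometrically. Constants come from fitting to the competitive inhibition equation; errors are standard errors of the fit.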

Test [3] shares this target. Briefly: Reversible inhibition of horse liver alcohol dehydrogenase using ethanol as substrate assessed as increase in enzyme activity at 1 mM measured after 40 mins of 100-fold dilution by stopped-flow method in presence of NAD+. Further details: scale not given: the % may be the effect or the level left. In outline:
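0.94 μN enzyme was preincubated with 1 mM NAD⁺ and 1 mM pyrazole, then diluted 100-fold into assay mix (0.55 M ethanol, 1.75 mM NAD⁺, pH 9, 25 °C). NAD⁺ reduction followed at 340 nm for 40 min. Rates were taken as tangents at various times and expressed versus the original activity; an apparent first-order dissociation rate constant was derived.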

Test [4] shares this target. Briefly: Reversible inhibition of horse liver alcohol dehydrogenase using ethanol as substrate assessed as reduction in enzyme activity at 0.1 mM compound in diluted assay mixture measured after 20 to 40 mins by stopped-flow method in presence of NAD+.
Test [5] has the same target. Briefly: Reversible inhibition of horse liver alcohol dehydrogenase using ethanol as substrate at 1 mM measured after 100-fold dilution in presence of NAD+. On the set-up: scale not given: the % may be the effect or the level left.
For test [6] the target is unchanged. Briefly: Inactivation of horse liver alcohol dehydrogenase using ethanol as substrate at 10 mM up to 5 mins by spectrophotometric titration. In outline:
(§1)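 Enzyme (1 mg/mL) incubated with reagent under 5 min in 0.1 M Na₂P₂O₇ adjusted to pH 8.0 with H₃PO₄, 25 °C, with NAD⁺ where stated. Then 10 μL of reaction mixture diluted into 1 mL standard assay mixture, and the initial velocity of NADH production measured. Activity is given relative to the original.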

The target is the same in test [7]. Description: Inactivation of horse liver alcohol dehydrogenase using ethanol as substrate at 10 to 200 mM up to 5 mins by spectrophotometric titration in presence of 1 mM NAD+. The gist of the method:
as §1

The target is the same in test [8]. Briefly: Inactivation of horse liver alcohol dehydrogenase using ethanol as substrate at 200 mM up to 5 mins by spectrophotometric titration. The gist of the method: as §1
Test [9] has the same target. Description: Reversible inhibition of horse liver alcohol dehydrogenase using ethanol as substrate by stopped-flow method in presence of 1 mM NAD+.

Structures are written as SMILES. The source made the active and inactive calls. The rule behind the calls is not given here.

As to `ClCCCc1cc[nH]n1`, the values for the Activity in [1], in test [3] and in test [5] were 67%, ≥ 48% and 10%, respectively. Moreover, the Kd on Alcohol dehydrogenase is 40 µM. In test [2], the inhibition result was “Active”. Further, the inhibition in test [4] was 52%.
With `O=C(O)c1cc[nH]n1`, the Kd at Alcohol dehydrogenase came to 6500 µM. In addition, the inhibition result in [2] is “Active”.
Regarding `Cc1cc[nH]n1`, the Kd at Alcohol dehydrogenase is 125 µM. In test [2], the inhibition entry is “Active”.
On to `OCc1cc[nH]n1`, for which the equilibrium dissociation constant (Kd) on Alcohol dehydrogenase is 150 µM. Further, the inhibition result in test [2] is “Active”.
For `CC(=O)c1cc[nH]n1`, in that order: 5100 µM and “Active”.
Take `ClCc1cn[nH]c1`: the Kd at Alcohol dehydrogenase amounted to 2.7 µM.
Still for that read-out and setting: in the case of `OCCc1cn[nH]c1` it was 0.77 µM.
On to `OCCCc1cc[nH]n1`, for which the Kd at Alcohol dehydrogenase turned out to be 60 µM. The inhibition entry in [2] is “Active”.
`OCc1cn[nH]c1`: the Kd on Alcohol dehydrogenase amounted to 3.6 µM.
On to `ClCc1cc[nH]n1`, for which the Activity is 36% in test [6] and 98% in [8]. For the same compound, in [2], the inhibition result is “Active”. In addition, the outcome in [7] was inactive.
As to `OCCc1cc[nH]n1`, the Kd on Alcohol dehydrogenase is 170 µM. Moreover, the inhibition result in test [2] was “Active”.
On to `c1cn[nH]c1` [PYRAZOLE], for which the Kd at Alcohol dehydrogenase came out at 0.2 µM. Also, in [9], the Activity was found to be 3 ×10⁵ /M/s.
Turning to `OCCCc1cn[nH]c1`, the Kd at Alcohol dehydrogenase amounted to 0.56 µM.
For the compound `Cc1cn[nH]c1` [FOMEPIZOLE], the Kd on Alcohol dehydrogenase worked out at 0.013 µM.
For the compound `ClCCCc1cn[nH]c1`, the dissociation constant Kd on Alcohol dehydrogenase worked out at 0.02 µM.
In the case of `ClCCc1cc[nH]n1`, the Activity in test [1] was 67%; in test [3], ≥ 48%; in test [5] it was 10%. Also, on Alcohol dehydrogenase, the Kd is 200 µM. In addition, in test [2], the inhibition entry was “Active”.
